In ChEMBL document CHEMBL1125755, “Synthesis and structure-activity relationships of benzo[b]thienylallylamine antimycotics” (1991):
≈ marks a conversion by molar mass, not a printed value.

Tests used:
Trichophyton benhamiae [1] = test: Evaluated in vitro for the minimum inhibitory concentration against Trichophyton mentagrophytes; type: functional, Arthroderma benhamiae
In short: (§1)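 Dermatophytes were tested in glass tubes of Sabouraud's dextrose broth (pH 6.5) against DMSO-dissolved compounds serially diluted in the medium. Inoculum was taken by spatula from 21-day Kimming agar cultures grown at 30 °C. Incubation was 7 days at 30 °C. MIC was the lowest concentration showing no macroscopic fungal growth.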

Sporothrix schenckii [2] = test: Evaluated in vitro for the minimum inhibitory concentration against Sporothrix schenckii.
Microsporum canis [3] = test: Evaluated in vitro for the minimum inhibitory concentration against Microsporum canis.; type: functional; in short: as §1
Candida parapsilosis [4] = test: Evaluated in vitro for the minimum inhibitory concentration against Candida parapsilosis 39.; type: functional; conditions: Lodderomyces parapsilosis
In short: (§2)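 Yeast tube dilution in malt extract broth (pH 4.8), with compounds in DMSO serially diluted in the medium. Inoculum was blastospores from about 30-h shaken cultures in yeast nitrogen base at 37 °C. Growth was read after 48 h at 30 °C. MIC was the lowest concentration without macroscopically visible growth.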

Candida albicans [5] = test: Evaluated in vitro for the minimum inhibitory concentration against Candida albicans 124; type: functional; in short: as §2
Aspergillus fumigatus [6] = test: In vitro minimum inhibitory concentration which is the lowest concentration at which no signs of fungal growth were detected against Aspergillus fumigatus
Aspergillus fumigatus [7] = test: Evaluated in vitro for the minimum inhibitory concentration against Aspergillus fumigatus.
Candida parapsilosis [8] = test: In vitro minimum inhibitory concentration which is the lowest concentration at which no signs of fungal growth were detected against Candida parapsilosis 39.; type: functional; conditions: Lodderomyces parapsilosis; in short: as §2
Aspergillus fumigatus [9] = test: In vitro minimum inhibitory concentration which is the lowest concentration at which no signs of fungal growth were detected against Aspergillus fumigatus.
Microsporum canis [10] = test: In vitro minimum inhibitory concentration which is the lowest concentration at which no signs of fungal growth were detected against Microsporum canis.; type: functional; in short: as §1
Trichophyton benhamiae [11] = test: In vitro minimum inhibitory concentration which is the lowest concentration at which no signs of fungal growth were detected against Trichophyton mentagrophytes.; type: functional, Arthroderma benhamiae; in short: as §1
Sporothrix schenckii [12] = test: In vitro minimum inhibitory concentration which is the lowest concentration at which no signs of fungal growth were detected against Sporothrix schenckii
Candida albicans [13] = test: In vitro minimum inhibitory concentration which is the lowest concentration at which no signs of fungal growth were detected against Candida albicans 124; type: functional; in short: as §2
Candida albicans [14] = test: In vitro minimum inhibitory concentration at which no signs of fungal growth were detected against clinical isolated strains of Candida albicans.; type: functional; in short: as §2
Aspergillus fumigatus [15] = test: In vitro minimum inhibitory concentration at which no signs of fungal growth were detected against laboratory adapted strains of Aspergillus fumigatus.; type: functional
In short: (§3)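 Inoculum of filamentous fungi harvested from 21-day-old Kimming agar cultures grown at 30 °C. Broth dilution in glass tubes with Sabouraud's dextrose broth (pH 6.5); compounds dissolved in DMSO and serially diluted in medium. Incubation at 30 °C, read after 72 h. MIC taken as the lowest concentration with no macroscopically visible growth.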

Sporothrix schenckii [16] = test: In vitro minimum inhibitory concentration at which no signs of fungal growth were detected against laboratory adapted strains of Sporotrix schenck ii.; type: functional
In short: (§4)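 Sabouraud's dextrose broth (pH 6.5) in glass tubes; compounds dissolved in DMSO and serially diluted with medium. Incubated at 30 °C and read after 7 days. MIC is the lowest concentration with no macroscopically visible fungal growth.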

Nakaseomyces glabratus = test: In vitro minimum inhibitory concentration at which no signs of fungal growth were detected against laboratory adapted strains of Torulopsis glabrata.; type: functional
In short: (§5)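 Yeast blastospores taken from shaken cultures about 30 h old, grown at 37 °C in yeast nitrogen base. Tube dilution used malt extract broth (pH 4.8); compounds were dissolved in DMSO and serially diluted in medium. Incubated at 30 °C and read after 48 h. MIC is the lowest concentration with no macroscopic growth.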

Arthrodermataceae [17] = test: In vitro minimum inhibitory concentration at which no signs of fungal growth were detected against clinical isolated strains of dermatophytes.; type: functional; in short: as §1
[18] = tested on: Scopulariopsis brevicaulis; test: In vitro minimum inhibitory concentration at which no signs of fungal growth were detected against laboratory adapted strains of Scopulariopsis brevicaulis.; type: functional
In short: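 Inoculum of this mould harvested from 21-day-old Kimming agar cultures grown at 30 °C. Compounds dissolved in DMSO and serially diluted in broth in glass tubes. Incubated at 30 °C and read after 72 h. MIC is the lowest concentration with no macroscopically detectable growth.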

Candida parapsilosis [19] = test: In vitro minimum inhibitory concentration at which no signs of fungal growth were detected against laboratory adapted strains of Candida parapsilosis.; type: functional; conditions: Lodderomyces parapsilosis; in short: as §5
Arthrodermataceae [20] = test: In vitro minimum inhibitory concentration at which no signs of fungal growth were detected against laboratory adapted strains of dermatophytes.; type: functional; in short: as §4
Candida albicans [21] = test: In vitro minimum inhibitory concentration at which no signs of fungal growth were detected against laboratory adapted strains of Candida albicans.; type: functional; in short: as §5
Aspergillus niger = test: In vitro minimum inhibitory concentration at which no signs of fungal growth were detected against laboratory adapted strains of Aspergillus niger.; type: functional; in short: as §3

Structure (SMILES)	MIC (Trichophyton benhamiae [1]) [µg/mL]	MIC (Sporothrix schenckii [2]) [µg/mL]	MIC (Microsporum canis [3]) [µg/mL]	MIC (Candida parapsilosis [4]) [µg/mL]	MIC (Candida albicans [5]) [µg/mL]	MIC (Aspergillus fumigatus [7]) [µg/mL]	also measured
CN(C/C=C/C#CC(C)(C)C)Cc1cc2ccccc2s1	> 100	> 100	> 100	> 200	> 200		
CN(C/C=C/C#CC(C)(C)C)Cc1csc2ccc(Cl)cc12	0.006 (≈ 0.0181 µM)	3.13 (≈ 9.43 µM)	0.006 (≈ 0.0181 µM)	0.4 (≈ 1.21 µM)	12.5 (≈ 37.7 µM)		MIC (Aspergillus fumigatus [6]): 0.4 µg/mL (≈ 1.21 µM)
CN(C/C=C/C#CC(C)(C)C)Cc1c(Cl)sc2ccccc12	0.1 (≈ 0.301 µM)	> 200	0.1 (≈ 0.301 µM)	6.25 (≈ 18.8 µM)	> 200	> 200	
CN(C/C=C/C#CC(C)(C)C)Cc1cccc2c(C=O)csc12							MIC (Candida parapsilosis [8]): 0.4 µg/mL (≈ 1.23 µM); MIC (Aspergillus fumigatus [9]): 0.4 µg/mL (≈ 1.23 µM); MIC (Microsporum canis [10]): 0.02 µg/mL (≈ 0.0614 µM); MIC (Trichophyton benhamiae [11]): 0.05 µg/mL (≈ 0.154 µM); MIC (Sporothrix schenckii [12]): 1.56 µg/mL (≈ 4.79 µM); MIC (Candida albicans [13]): 6.25 µg/mL (≈ 19.2 µM)
CN(C/C=C/C#CC(C)(C)C)Cc1ccc2sccc2c1	0.4 (≈ 1.34 µM)	> 200	1.56 (≈ 5.24 µM)	100 (≈ 336 µM)	200 (≈ 672 µM)	1.56 (≈ 5.24 µM)	
CN(C/C=C/C#CC(C)(C)C)Cc1csc2ccccc12.Cl	0.01	3.13	0.02	3.13	100	0.8	
CN(C/C=C/C#CC(C)(C)C)Cc1cccc2c(Cl)csc12.Cl	0.0015	0.1	0.003	0.1	0.8	0.2	MIC (Candida albicans [14]): 3.13 µg/mL; MIC (Aspergillus fumigatus [15]): 0.05 µg/mL; MIC (Sporothrix schenckii [16]): 0.1 µg/mL; MIC (Nakaseomyces glabratus): > 100 µg/mL; MIC (Arthrodermataceae [17]): 0.02 µg/mL; MIC [18]: 0.05 µg/mL; MIC (Candida parapsilosis [19]): 0.02 µg/mL; MIC (Arthrodermataceae [20]): 0.003 µg/mL; MIC (Candida albicans [21]): 0.4 µg/mL; MIC (Aspergillus niger): 0.02 µg/mL
CN(C/C=C/C#CC(C)(C)C)Cc1cccc2scc(Cl)c12.Cl	0.05	25	0.1	6.25	50	0.8	
CN(C/C=C/C#CC(C)(C)C)Cc1csc2c(Cl)cccc12.Cl	0.02	> 100	0.05	1.56	25	0.8	
CN(C/C=C/C#CC(C)(C)C)Cc1cccc2sccc12.Cl	0.006	0.8	0.01	1.56	50	0.4	
CN(C/C=C/C#CC(C)(C)C)Cc1cccc2c(C(F)(F)F)csc12.Cl	0.05	50	0.1	1.56	3.13	12.5	
CN(C/C=C/C#CC(C)(C)C)Cc1cc(Cl)cc2ccsc12.Cl	0.05	> 200	0.1	0.2	> 200	3.13	
CSc1csc2c(CN(C)C/C=C/C#CC(C)(C)C)cccc12.Cl	0.02	> 200	0.1	0.8	6.25	6.25	
CN(C/C=C/C#CC(C)(C)C)Cc1cccc2c(C#N)csc12.Cl							MIC (Candida parapsilosis [8]): 0.2 µg/mL; MIC (Aspergillus fumigatus [9]): 3.13 µg/mL; MIC (Microsporum canis [10]): 0.01 µg/mL; MIC (Trichophyton benhamiae [11]): 0.02 µg/mL; MIC (Sporothrix schenckii [12]): 0.4 µg/mL; MIC (Candida albicans [13]): 3.13 µg/mL
CN(C/C=C/C#CC(C)(C)C)Cc1ccc(Cl)c2ccsc12.Cl	0.1	> 200	0.4	0.8	100	> 200	
CN(C/C=C/C#CC(C)(C)C)Cc1cccc2sc(Cl)cc12.Cl	0.006	6.25	0.006	0.2	25	0.2	
CN(C/C=C/C#CC(C)(C)C)Cc1cccc2cc(F)sc12.Cl	0.006	3.13	0.01		25	0.05	MIC (Candida parapsilosis [8]): 6.25 µg/mL
CN(C/C=C/C#CC(C)(C)C)Cc1cccc2ccsc12.Cl	0.006	0.1	0.01	0.8	25	0.2	
CN(C/C=C/C#CC(C)(C)C)Cc1cccc2cc(Cl)sc12.Cl	0.01	> 100	0.01	0.8	> 100	> 100	
CN(C/C=C/C#CC(C)(C)C)Cc1cccc2c(Br)csc12.Cl							MIC (Candida parapsilosis [8]): 0.2 µg/mL; MIC (Aspergillus fumigatus [9]): 0.8 µg/mL; MIC (Microsporum canis [10]): 0.006 µg/mL; MIC (Trichophyton benhamiae [11]): 0.006 µg/mL; MIC (Sporothrix schenckii [12]): 0.4 µg/mL; MIC (Candida albicans [13]): 0.8 µg/mL
Cc1csc2c(CN(C)C/C=C/C#CC(C)(C)C)cccc12.Cl	0.006	0.1	0.006	0.4	3.13	0.4	
CN(C/C=C/C#CC(C)(C)C)Cc1cccc2c(F)csc12.Cl	0.0008	0.05	0.0015	0.1	0.8	0.1	
